Active and inactive are the calls of the source. No cut-off for these calls is given here.
Key:
[1] = system: KB; test: Growth inhibition of human KB cells expressing human RFC/FRalpha/PCFT after 96 hrs by CellTiter-blue assay in presence of folic acid; format: functional, cell-based
[2] = system: KB; test: Growth inhibition of human KB cells expressing human RFC/FRalpha/PCFT after 96 hrs by CellTiter-blue assay; format: functional, cell-based
[3] = Growth inhibition of Chinese hamster R2(VC) cells after 96 hrs by CellTiter-blue assay; conditions: Cricetulus griseus
[4] = system: R2; test: Growth inhibition of Chinese hamster R2 cells expressing human PCFT4 after 96 hrs by CellTiter-blue assay; format: functional, cell-based, Cricetulus griseus; conditions: R2, 96 h
[5] = Growth inhibition of Chinese hamster RT16 cells after 96 hrs by CellTiter-blue assay in presence of folic acid; format: functional, cell-based; conditions: Cricetulus griseus, RT16, 96 h
Method in brief: (§1)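 RT16 cells were first kept 3 days in folate-free RPMI. Cells were exposed to a drug concentration range with or without 200 nM folic acid to block FR uptake. After 96 h, CellTiter-blue fluorescence was read.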

[6] = Growth inhibition of Chinese hamster RT16 cells after 96 hrs by CellTiter-blue assay; format: functional, cell-based; conditions: Cricetulus griseus, RT16, 96 h; method in brief: as §1
[7] = Growth inhibition of Chinese hamster MTXRII-OuaR2-4 cells after 96 hrs by CellTiter-blue assay; conditions: Cricetulus griseus
[8] = Growth inhibition of Chinese hamster PC43-10 cells after 96 hrs by CellTiter-blue assay; format: functional, cell-based; conditions: Cricetulus griseus, PC43-10, 96 h
[9] = Growth inhibition of Chinese hamster D4 cells after 96 hrs by CellTiter-blue assay in presence of folic acid; format: functional, cell-based; conditions: Cricetulus griseus, D4, 96 h
[10] = Growth inhibition of Chinese hamster D4 cells after 96 hrs by CellTiter-blue assay; format: functional, cell-based; conditions: Cricetulus griseus, D4, 96 h
[11] = target: Folate receptor beta (Homo sapiens) (UniProt P14207); test: Displacement of [3H]-folic acid from human folate receptor-beta expressed in Chinese hamster D4 cells after 15 mins; format: cell-based
Folate receptor beta (Homo sapiens), sequence (P14207 17-230 limits assumed): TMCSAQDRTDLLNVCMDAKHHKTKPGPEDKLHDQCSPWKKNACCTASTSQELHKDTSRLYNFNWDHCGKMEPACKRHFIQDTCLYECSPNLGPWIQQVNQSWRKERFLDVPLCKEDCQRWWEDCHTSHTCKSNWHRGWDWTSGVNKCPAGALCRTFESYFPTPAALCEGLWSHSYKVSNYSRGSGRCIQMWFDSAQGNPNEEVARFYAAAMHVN
Method in brief: (§2)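 Cells (~1.6x10^6) rinsed with DPBS, then acidic buffer (10 mM sodium acetate, 150 mM NaCl, pH 3.5) to strip bound folate. Washed with ice-cold HEPES-buffered saline, pH 7.4. Incubated 15 min at 0°C with [3H]folic acid (50 nM, 0.5 Ci/mmol) plus a range of unlabeled ligand concentrations. Bound label normalized to protein (pmol/mg). […] Triplicate.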

[12] = target: Folate receptor alpha (Homo sapiens) (UniProt P15328); test: Displacement of [3H]-folic acid from human folate receptor-alpha expressed in Chinese hamster RT16 cells after 15 mins; format: cell-based; method in brief: as §2
Folate receptor alpha (Homo sapiens), sequence (P15328 25-234 limits assumed): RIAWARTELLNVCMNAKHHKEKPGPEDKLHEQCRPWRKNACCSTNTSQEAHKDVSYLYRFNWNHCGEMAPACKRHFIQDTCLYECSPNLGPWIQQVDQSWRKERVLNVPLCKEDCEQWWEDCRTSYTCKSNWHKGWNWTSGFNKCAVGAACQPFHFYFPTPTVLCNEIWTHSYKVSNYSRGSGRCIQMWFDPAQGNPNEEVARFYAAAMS

[13] = target: Thymidylate synthase (Homo sapiens) (UniProt P04818); test: Inhibition of recombinant TS (unknown origin)
Thymidylate synthase (Homo sapiens), sequence (P04818 2-313 limits assumed): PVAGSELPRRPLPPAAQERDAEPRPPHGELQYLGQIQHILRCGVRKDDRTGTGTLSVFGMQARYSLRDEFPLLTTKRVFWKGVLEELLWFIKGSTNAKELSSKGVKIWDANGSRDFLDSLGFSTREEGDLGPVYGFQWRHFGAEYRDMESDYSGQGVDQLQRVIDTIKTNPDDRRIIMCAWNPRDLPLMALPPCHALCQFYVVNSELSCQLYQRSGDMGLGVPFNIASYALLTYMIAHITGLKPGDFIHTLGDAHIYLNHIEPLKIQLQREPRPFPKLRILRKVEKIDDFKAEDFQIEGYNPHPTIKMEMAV

[14] = target: T1, Dihydrofolate reductase (Homo sapiens) (UniProt P00374); test: Inhibition of recombinant DHFR (unknown origin)
T1 sequence (whole entry): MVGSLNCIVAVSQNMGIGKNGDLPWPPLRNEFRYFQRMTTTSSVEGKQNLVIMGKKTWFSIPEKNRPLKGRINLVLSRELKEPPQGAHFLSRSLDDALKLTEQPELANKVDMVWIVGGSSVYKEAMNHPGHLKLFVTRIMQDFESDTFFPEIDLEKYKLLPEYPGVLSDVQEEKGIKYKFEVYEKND

[15] = system: KB; test: Growth inhibition of human KB cells by CellTiter Blue fluorescence dye-based assay in presence of adenosine and AICA; format: functional, cell-based
Method in brief: (§3)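 KB cells in complete folate-free RPMI 1640 with 2 nM leucovorin were exposed to a drug concentration range. Co-additions were adenosine (60 μM), thymidine (10 μM), both together, or AICA (320 μM). Cell density was read by CellTiter Blue fluorescence and normalized to drug-free cells. Data are representative of triplicate experiments.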

[16] = system: KB; test: Growth inhibition of human KB cells by CellTiter Blue fluorescence dye-based assay in presence of thymidine; format: functional, cell-based; method in brief: as §3
[17] = target: T2, Trifunctional purine biosynthetic protein adenosine-3 (Homo sapiens, UniProt P22102); test: In situ inhibition of GRAFTase in human KB cells assessed as incorporation of [14C]-glycine into [14C]-formyl GAR preincubated for 30 mins followed by [14C]-glycine addition measured after 15 hrs
T2 sequence (P22102 whole entry): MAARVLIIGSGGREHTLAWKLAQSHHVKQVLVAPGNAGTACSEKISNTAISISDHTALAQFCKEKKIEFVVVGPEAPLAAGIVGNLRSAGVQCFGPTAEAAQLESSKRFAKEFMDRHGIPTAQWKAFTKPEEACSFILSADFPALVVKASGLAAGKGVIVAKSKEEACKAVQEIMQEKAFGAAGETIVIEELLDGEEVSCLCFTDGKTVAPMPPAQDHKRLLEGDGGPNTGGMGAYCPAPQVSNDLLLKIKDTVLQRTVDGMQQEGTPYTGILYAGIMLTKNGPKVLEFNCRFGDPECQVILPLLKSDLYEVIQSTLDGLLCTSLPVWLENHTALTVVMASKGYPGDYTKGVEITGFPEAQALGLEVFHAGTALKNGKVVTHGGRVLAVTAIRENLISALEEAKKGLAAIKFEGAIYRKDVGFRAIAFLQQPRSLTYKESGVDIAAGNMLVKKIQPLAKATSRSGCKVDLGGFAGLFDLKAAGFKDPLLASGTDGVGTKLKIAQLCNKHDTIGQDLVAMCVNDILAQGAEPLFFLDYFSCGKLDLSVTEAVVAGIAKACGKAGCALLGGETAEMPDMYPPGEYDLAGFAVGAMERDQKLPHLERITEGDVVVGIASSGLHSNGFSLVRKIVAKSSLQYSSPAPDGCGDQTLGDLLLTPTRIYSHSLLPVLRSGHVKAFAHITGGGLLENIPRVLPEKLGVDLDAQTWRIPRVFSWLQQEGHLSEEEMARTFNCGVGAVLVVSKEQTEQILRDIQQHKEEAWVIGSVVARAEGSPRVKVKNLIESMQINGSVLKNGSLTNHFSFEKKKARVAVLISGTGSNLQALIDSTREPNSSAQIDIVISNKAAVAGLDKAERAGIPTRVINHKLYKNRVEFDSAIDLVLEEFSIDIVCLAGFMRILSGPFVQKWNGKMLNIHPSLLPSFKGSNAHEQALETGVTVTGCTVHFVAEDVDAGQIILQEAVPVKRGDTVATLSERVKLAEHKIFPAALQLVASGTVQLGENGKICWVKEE

| IC50 [1] [nM] | IC50 [2] [nM] | inhibition [11] | inhibition [12] | Compound | IC50 [3] [nM] | IC50 [4] [nM] | IC50 [5] [nM] | IC50 [6] [nM] | IC50 [7] [nM] | IC50 [8] [nM] | IC50 [9] [nM] | IC50 [10] [nM] | inhibition [13] | inhibition [14] | growth inhibition (GI) [15] | growth inhibition (GI) [16] | IC50 [17] [nM] |
| --- | --- | --- | --- | --- | --- | --- | --- | --- | --- | --- | --- | --- | --- | --- | --- | --- | --- |
| 1.94 | 0.47 |  |  | C#CCC(Cc1cnc2nc(N)nc(N)c2n1)c1ccc(C(=O)N[C@@H](CCC(=O)O)C(=O)O)cc1 (mixture of isomers) [PRALATREXATE] | > 1000 | 57 | > 1000 | 168 | 819 | 0.69 |  |  |  |  |  |  |  |
| > 1000 | > 1000 |  |  | Nc1nc2[nH]c(CCCCCCCC(=O)O)cc2c(=O)[nH]1 | > 1000 | > 1000 | > 1000 | > 1000 | > 1000 | > 1000 | > 1000 | > 1000 |  |  |  |  |  |
| > 1000 | > 1000 | inactive | Active | Nc1nc2[nH]c(CCCCCCCCC(=O)O)cc2c(=O)[nH]1 | > 1000 | > 1000 | > 100 | > 10000 | > 1000 | > 1000 | > 1000 | > 1000 |  |  |  |  |  |
| > 1000 | 1.48 | Active | Active | Nc1nc2[nH]c(CCCCCCCCC(=O)N[C@@H](CCC(=O)O)C(=O)O)cc2c(=O)[nH]1 | > 1000 | > 1000 | > 10000 | 12.3 | > 1000 | > 1000 | > 1000 | 3.99 | inactive | inactive | inactive | Active | 9.62 |
| > 1000 | > 1000 |  |  | Nc1nc2[nH]c(CCCCCCC(=O)O)cc2c(=O)[nH]1 | > 1000 | > 1000 | > 1000 | > 1000 | > 1000 | > 1000 | > 1000 | > 1000 |  |  |  |  |  |
| > 1000 | > 1000 |  |  | Nc1nc2[nH]c(CCCCCC(=O)O)cc2c(=O)[nH]1 | > 1000 | > 1000 | > 1000 | > 1000 | > 1000 | > 1000 | > 1000 | > 1000 |  |  |  |  |  |
| > 10000 | 200 | Active | Active | Nc1nc2[nH]c(CCCCCC(=O)N[C@@H](CCC(=O)O)C(=O)O)cc2c(=O)[nH]1 | > 1000 | > 1000 | > 1000 | > 1000 | > 1000 | > 1000 | > 1000 | 214 |  |  |  |  |  |
|  |  |  |  | Nc1nc2[nH]c(CCCCc3ccc(C(=O)N[C@@H](CCC(=O)O)C(=O)O)cc3)cc2c(=O)[nH]1 | > 1000 |  |  |  |  |  |  |  |  |  |  |  |  |
|  |  |  |  | Nc1nc2[nH]c(CCCc3ccc(C(=O)N[C@@H](CCC(=O)O)C(=O)O)cc3)cc2c(=O)[nH]1 | > 1000 |  |  |  |  |  |  |  |  |  |  |  |  |
|  |  |  |  | CN(Cc1cnc2nc(N)nc(N)c2n1)c1ccc(C(=O)N[C@@H](CCC(=O)O)C(=O)O)cc1 [METHOTREXATE] | > 1000 |  |  |  |  |  |  |  |  |  |  |  |  |
|  |  |  |  | Nc1nc2[nH]c(CCCCCCc3ccc(C(=O)N[C@@H](CCC(=O)O)C(=O)O)cc3)cc2c(=O)[nH]1 | > 1000 | > 1000 |  |  |  |  |  |  |  |  |  |  |  |
|  |  |  |  | Nc1nc2[nH]c(CCCCCc3ccc(C(=O)N[C@@H](CCC(=O)O)C(=O)O)cc3)cc2c(=O)[nH]1 | > 1000 | > 1000 |  |  |  |  |  |  |  |  |  |  |  |
|  |  |  |  | Nc1nc2c(c(=O)[nH]1)C[C@@H](CCc1ccc(C(=O)N[C@@H](CCC(=O)O)C(=O)O)cc1)CN2 [LOMETREXOL] | > 1000 |  |  |  |  |  |  |  |  |  |  |  |  |
|  |  | Active | Active | Nc1nc(=O)c2nc(CNc3ccc(C(=O)N[C@@H](CCC(=O)O)C(=O)O)cc3)cnc2[nH]1 |  |  |  |  |  |  |  |  |  |  |  |  |  |
|  |  |  |  | Cc1nc(=O)c2cc(CN(C)c3ccc(C(=O)N[C@@H](CCC(=O)O)C(=O)O)s3)ccc2[nH]1 [RALTITREXED] | > 1000 |  |  |  |  |  |  |  |  |  |  |  |  |

| Compound | IC50 [1] [nM] | IC50 [2] [nM] | inhibition [11] | inhibition [12] | IC50 [3] [nM] | IC50 [4] [nM] | IC50 [5] [nM] | IC50 [6] [nM] | IC50 [7] [nM] | IC50 [8] [nM] | IC50 [9] [nM] | IC50 [10] [nM] | inhibition [13] | inhibition [14] | growth inhibition (GI) [15] | growth inhibition (GI) [16] | IC50 [17] [nM] |
| --- | --- | --- | --- | --- | --- | --- | --- | --- | --- | --- | --- | --- | --- | --- | --- | --- | --- |
| Nc1nc2[nH]c(CCCCCCCC(=O)N[C@@H](CCC(=O)O)C(=O)O)cc2c(=O)[nH]1 | > 1000 | 1.1 | Active | Active | > 1000 | > 1000 | > 1000 | 8.54 | > 1000 | > 1000 | > 1000 | 0.87 | inactive | inactive | inactive | Active | 5.49 |
| Nc1nc2[nH]c(CCCCCCC(=O)N[C@@H](CCC(=O)O)C(=O)O)cc2c(=O)[nH]1 | > 1000 | 7.9 | Active | Active | > 1000 | > 1000 | > 1000 | 47.1 | > 1000 | > 1000 | > 1000 | 10.6 | inactive | inactive | inactive | Active | 2.89 |
